The source of these data is paper PMC5677758 (Journal of the American Chemical Society, 2017).

As a reminder, the Ki is the equilibrium dissociation constant of an inhibitor or competing ligand from its target. The low end stands for tighter binding, the high end for weaker binding.

In this assay the target is T1, GBA3 (Homo sapiens, UniProt Q9H227).
T1 sequence (Q9H227 1-469): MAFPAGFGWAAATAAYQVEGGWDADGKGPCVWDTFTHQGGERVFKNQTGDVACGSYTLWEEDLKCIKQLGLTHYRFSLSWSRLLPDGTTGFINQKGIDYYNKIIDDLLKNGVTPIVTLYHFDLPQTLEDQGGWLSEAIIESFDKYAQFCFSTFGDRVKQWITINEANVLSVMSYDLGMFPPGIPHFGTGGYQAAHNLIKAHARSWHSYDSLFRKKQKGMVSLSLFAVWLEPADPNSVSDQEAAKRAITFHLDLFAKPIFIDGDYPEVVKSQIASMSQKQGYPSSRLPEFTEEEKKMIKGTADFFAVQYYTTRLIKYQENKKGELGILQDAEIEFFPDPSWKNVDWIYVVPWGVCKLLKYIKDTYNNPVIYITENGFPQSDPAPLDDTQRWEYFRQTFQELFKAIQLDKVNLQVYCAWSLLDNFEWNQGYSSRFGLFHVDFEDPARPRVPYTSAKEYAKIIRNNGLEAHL
In words: GBA3 in vitro assay, homogenates of HEK293T overexpressing GBA3. It is filed as biochemical. The essentials: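 Lysate from HEK293T cells stably overexpressing human GBA3 was pretreated 30 min with 1 mM conduritol β epoxide to block GBA1. Assay in 100 mM Hepes pH 7.0 with 0.1% BSA for 1 h, with 0.05–5 mM 4MU-β-D-glucopyranoside plus inhibitor and no inhibitor preincubation. […] Duplicates; Ki from curve fit.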

Molecules are shown by their SMILES.

With `CCCCN1C[C@H](O)[C@@H](O)[C@H](O)[C@H]1CO` [compound 1, N-butyldeoxynojirimycin], the Ki was > 1000 µM.
